Measurements published in ChEMBL document CHEMBL4145680, “Tau-Centric Multitarget Approach for Alzheimer's Disease: Development of First-in-Class Dual Glycogen Synthase Kinase 3β and Tau-Aggregation Inhibitors” (J Med Chem, 2018).
Activity calls are given as the source filed them.

Assays:
[1] = molecular target: T1, Glycogen synthase kinase-3 beta (Homo sapiens, UniProt P49841); experiment: Inhibition of GSK3beta (unknown origin) at 10 uM using GS-2 peptide substrate incubated for 30 mins by kinase-Glo luminescent assay
In short: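 Human recombinant GSK-3β, 20 ng, in 50 mM HEPES pH 7.5 with 1 mM EDTA, 1 mM EGTA and Mg acetate. Substrate prephosphorylated GS-2 peptide 25 µM with 1 µM ATP; DMSO ≤1%. Incubated 30 min at 30 °C, then Kinase-Glo luminescence read after 10 min. Activity scaled between no-inhibitor and full-inhibition reference controls.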
Target sequence in this assay (P49841 whole entry, looked up): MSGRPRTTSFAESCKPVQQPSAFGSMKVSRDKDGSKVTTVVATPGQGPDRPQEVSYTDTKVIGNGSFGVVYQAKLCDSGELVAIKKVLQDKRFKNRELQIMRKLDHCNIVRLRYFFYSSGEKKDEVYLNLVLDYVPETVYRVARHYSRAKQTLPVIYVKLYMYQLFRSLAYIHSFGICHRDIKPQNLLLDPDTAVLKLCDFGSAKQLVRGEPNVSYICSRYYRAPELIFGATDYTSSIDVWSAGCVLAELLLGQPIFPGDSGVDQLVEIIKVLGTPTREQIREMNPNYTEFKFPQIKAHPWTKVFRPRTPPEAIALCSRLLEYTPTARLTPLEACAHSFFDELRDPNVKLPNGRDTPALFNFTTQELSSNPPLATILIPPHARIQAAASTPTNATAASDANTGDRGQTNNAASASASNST

[2] = molecular target: T1, Glycogen synthase kinase-3 beta; experiment: Inhibition of GSK3beta (unknown origin) using GS-2 peptide substrate incubated for 30 mins by kinase-Glo luminescent assay
In short: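 Human recombinant GSK-3β, 20 ng, in 50 mM HEPES pH 7.5 with 1 mM EDTA, 1 mM EGTA and Mg acetate. Incubated 30 min at 30 °C, then Kinase-Glo luminescence read after 10 min. Activity scaled between no-inhibitor and full-inhibition reference controls.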
Target sequence in this assay (P49841 whole entry): as the sequence (P49841 whole entry, looked up) above

[3] = molecular target: CDC7/DBF4 (Cell division cycle 7-related protein kinase/Activator of S phase kinase) (Homo sapiens) (UniProt Q9UBU7+O00311); experiment: Inhibition of CDC7/Dbf4 (unknown origin) at 10 uM incubated for 60 mins by Kinase-Glo assay; assay type: protein-complex assay; conditions: in the assay text read “ADP-Glo assay” for “Kinase-Glo assay”
CDC7/DBF4 (Cell division cycle 7-related protein kinase/Activator of S phase kinase) (Homo sapiens), sequence (O00311 whole entry, looked up): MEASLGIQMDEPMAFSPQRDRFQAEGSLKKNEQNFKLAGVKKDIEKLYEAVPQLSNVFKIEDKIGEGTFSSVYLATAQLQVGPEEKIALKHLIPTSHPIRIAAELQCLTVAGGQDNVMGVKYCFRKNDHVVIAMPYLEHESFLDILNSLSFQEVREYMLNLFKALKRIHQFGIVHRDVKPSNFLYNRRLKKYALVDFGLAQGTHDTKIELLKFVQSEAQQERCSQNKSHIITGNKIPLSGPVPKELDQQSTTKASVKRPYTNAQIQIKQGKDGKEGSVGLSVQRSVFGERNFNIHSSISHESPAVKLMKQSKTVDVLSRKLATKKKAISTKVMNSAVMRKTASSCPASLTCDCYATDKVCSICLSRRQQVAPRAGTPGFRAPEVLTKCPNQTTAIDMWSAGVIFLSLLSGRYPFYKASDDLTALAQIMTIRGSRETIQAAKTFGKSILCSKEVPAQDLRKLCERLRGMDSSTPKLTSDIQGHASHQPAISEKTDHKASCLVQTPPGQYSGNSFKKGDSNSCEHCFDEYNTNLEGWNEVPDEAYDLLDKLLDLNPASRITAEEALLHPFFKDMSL
CDC7/DBF4 (Cell division cycle 7-related protein kinase/Activator of S phase kinase) (Homo sapiens), sequence (Q9UBU7 whole entry, looked up): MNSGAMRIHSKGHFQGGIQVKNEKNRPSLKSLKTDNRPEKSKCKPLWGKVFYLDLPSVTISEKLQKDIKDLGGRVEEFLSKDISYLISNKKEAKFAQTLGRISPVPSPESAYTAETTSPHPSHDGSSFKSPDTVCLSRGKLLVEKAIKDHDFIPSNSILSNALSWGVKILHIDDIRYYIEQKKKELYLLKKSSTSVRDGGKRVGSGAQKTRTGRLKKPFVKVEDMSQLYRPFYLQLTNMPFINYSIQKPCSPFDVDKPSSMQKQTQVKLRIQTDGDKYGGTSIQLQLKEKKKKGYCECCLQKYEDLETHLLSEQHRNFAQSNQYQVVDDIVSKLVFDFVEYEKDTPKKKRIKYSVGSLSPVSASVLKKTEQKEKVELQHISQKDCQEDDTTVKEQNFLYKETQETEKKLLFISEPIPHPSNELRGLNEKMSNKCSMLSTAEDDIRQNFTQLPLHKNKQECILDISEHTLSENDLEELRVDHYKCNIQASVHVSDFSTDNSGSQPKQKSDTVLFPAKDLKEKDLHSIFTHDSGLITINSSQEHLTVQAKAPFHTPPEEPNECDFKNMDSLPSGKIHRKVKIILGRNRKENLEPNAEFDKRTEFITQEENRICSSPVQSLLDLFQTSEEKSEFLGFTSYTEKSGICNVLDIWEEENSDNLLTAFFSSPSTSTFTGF
In short: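 CDC7/DBF4 enzyme, 25 ng/well, with 10 µM ATP (final) and PDKtide substrate. Incubated 60 min at room temperature. ADP-Glo reagent added for 40 min, then detection reagent for 30 min, and luminescence read. Inhibition calculated relative to the no-inhibitor maximum.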

[4] = test system: Cerebellar granule neurone; experiment: Neurotoxicity in rat primary cerebellar granule neurons assessed as reduction in cell viability at 50 uM incubated for 24 hrs by MTT assay; assay type: toxicity
In short: (§1)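 Cerebellar granule neurons from 7-day-old rat pups, plated on poly-L-lysine at 3 × 10^5 cells/well in BME with FBS and 25 mM KCl. Cytosine arabinoside 10 µM added at 16 h. At 7 days in vitro, switched to serum-free BME with 25 mM KCl and treated 24 h at 0, 5, 25 or 50 µM. MTT 0.1 mg/mL for 20 min at 37 °C, A570. Mean ± SE of ≥3 experiments in triplicate, as % of control.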

[5] = test system: Cerebellar granule neurone; experiment: Neurotoxicity in rat primary cerebellar granule neurons assessed as reduction in cell viability at 5 to 25 uM incubated for 24 hrs by MTT assay; assay type: toxicity; in short: as §1
[6] = molecular target: T1, Glycogen synthase kinase-3 beta; experiment: Inhibition of okadaic acid-induced GSK-3beta-mediated tau hyperphosphorylation in human SH-SY5Y cells assessed as increase in cell viability pre-incubated for 1 hr before okadaic acid stimulation for 24 hrs by MTT assay; assay type: cell-based
In short: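 SH-SY5Y cells grown in DMEM with 10% FBS, seeded at 60000 per well and used 48 h later. Compound given 1 h before 30nM okadaic acid, then 24 h incubation. Viability by MTT, 0.5mg/mL for at least 4 h, formazan dissolved in DMSO, absorbance at 595 nm. Expressed relative to control (=100); n=6 from three independent experiments.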
Target sequence in this assay (P49841 whole entry, looked up): as the sequence (P49841 whole entry, looked up) above

[7] = Inhibition of AcPHF6 peptide aggregation in pH 7.4 phosphate buffer at 10 uM by atomic force microscopy
In short: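 AcPHF6 500 µM in water diluted to 50 µM in 50 mM phosphate pH 7.4, ±10 µM compound, no ThT. Incubated 80 min at 25 °C with 10 s shaking at 400 rpm each minute. Ultrafiltered (30 kDa cut-off), buffer exchanged to water, and the retained high-MW fraction adsorbed on mica. Imaged by PeakForce tapping-mode AFM.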

[8] = molecular target: T1, Glycogen synthase kinase-3 beta; experiment: Inhibition of GSK3beta (unknown origin) pre-incubated for 30 mins followed by ULight-GS (Ser641/pSer657) peptide substrate addition and measured after 1 hr by TR-FRET assay
Target sequence in this assay (P49841 whole entry): as the sequence (P49841 whole entry, looked up) above

[9] = Inhibition of AcPHF6 peptide aggregation in pH 7.4 phosphate buffer at 20 uM by CD Spectroscopy
[10] = molecular target: T1, Glycogen synthase kinase-3 beta; experiment: Inhibition of GSK3beta (unknown origin) at 10 uM
In short: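 Human recombinant GSK-3β (20 ng) with 25 µM GS-2 prephosphorylated peptide and 1 µM ATP in 50 mM HEPES pH 7.5, 1 mM EDTA, 1 mM EGTA, Mg acetate. DMSO at most 1%. 30 min at 30 °C; reaction stopped with Kinase-Glo, luminescence read after 10 min. Activity scaled between no inhibitor and full inhibition by a reference inhibitor.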
Target sequence in this assay (P49841 whole entry, looked up): as above

[11] = molecular target: Casein kinase I isoform epsilon (Homo sapiens) (UniProt P49674); experiment: Inhibition of human recombinant CK1epsilon at 10 uM incubated for 60 mins by Kinase-Glo assay
Casein kinase I isoform epsilon (Homo sapiens), sequence (P49674 whole entry, looked up, canonical isoform): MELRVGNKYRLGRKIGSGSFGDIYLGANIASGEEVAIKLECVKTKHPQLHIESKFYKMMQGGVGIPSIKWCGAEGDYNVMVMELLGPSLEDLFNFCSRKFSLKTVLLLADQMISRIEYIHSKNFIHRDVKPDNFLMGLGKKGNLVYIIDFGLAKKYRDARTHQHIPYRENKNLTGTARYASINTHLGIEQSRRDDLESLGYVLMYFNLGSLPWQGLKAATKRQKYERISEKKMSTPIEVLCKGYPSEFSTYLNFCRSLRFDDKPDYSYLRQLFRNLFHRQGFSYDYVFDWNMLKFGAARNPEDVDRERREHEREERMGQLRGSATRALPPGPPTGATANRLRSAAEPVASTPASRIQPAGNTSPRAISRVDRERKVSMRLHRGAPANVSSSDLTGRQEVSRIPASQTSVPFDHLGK
In short: (§2)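 Human recombinant CK1δ or CK1ε, 16 ng, in 50 mM HEPES pH 7.5 with 10 mM MgCl2, 1 mM EGTA and Brij-35. Substrate 0.1% casein with 4 µM ATP; compound diluted to 10 µM before addition, DMSO ≤1%. Incubated 60 min at 30 °C, then Kinase-Glo luminescence read. Inhibition relative to no-inhibitor activity; mean of two experiments.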

[12] = molecular target: Casein kinase I isoform delta (Homo sapiens) (UniProt P48730); experiment: Inhibition of human recombinant CK1delta at 10 uM incubated for 60 mins by Kinase-Glo assay; in short: as §2
Casein kinase I isoform delta (Homo sapiens), sequence (P48730 whole entry, looked up, canonical isoform): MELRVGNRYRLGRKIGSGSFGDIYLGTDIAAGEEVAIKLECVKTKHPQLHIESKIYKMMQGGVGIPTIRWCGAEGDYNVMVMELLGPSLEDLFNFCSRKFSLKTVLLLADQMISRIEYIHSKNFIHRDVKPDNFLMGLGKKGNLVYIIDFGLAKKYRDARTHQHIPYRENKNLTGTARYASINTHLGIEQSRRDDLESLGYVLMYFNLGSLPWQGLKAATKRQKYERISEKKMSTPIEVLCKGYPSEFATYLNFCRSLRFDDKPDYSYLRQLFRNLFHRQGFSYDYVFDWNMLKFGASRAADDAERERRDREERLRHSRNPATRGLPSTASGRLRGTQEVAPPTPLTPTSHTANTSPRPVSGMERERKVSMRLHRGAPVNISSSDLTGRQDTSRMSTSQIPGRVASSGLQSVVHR

[13] = Permeability in pH 7.4 PBS incubated for 2.5 hrs by PAMPA-BBB assay; assay type: ADME; conditions: read-out: permeability
In short: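 PAMPA-BBB: donor filter coated with porcine brain lipid in dodecane (20 mg/mL). Compounds in PBS pH 7.4/EtOH 70:30, acceptor filled with the same. Sandwich incubated 2.5 h at 25 °C, then donor and acceptor concentrations measured by UV at 3–5 wavelengths, 3 wells, two runs. Ten reference drugs included for validation.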

[14] = molecular target: T1, Glycogen synthase kinase-3 beta; experiment: Competitive inhibition of GSK3beta (unknown origin) at 10 uM using fixed level of GS-2 peptide substrate and varying ATP levels incubated for 30 mins by kinase-Glo luminescent assay
In short: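 Human recombinant GSK-3β, 20 ng per reaction, in HEPES pH 7.5 buffer with EDTA, EGTA and Mg acetate. GS-2 prephosphorylated peptide held at 25 µM; ATP varied from 1 to 50 µM along with inhibitor level. 30 min at 30 °C, then Kinase-Glo luminescence read after 10 min. Lineweaver–Burk double-reciprocal analysis; means of two experiments, each run in triplicate.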
Target sequence in this assay (P49841 whole entry, looked up): as the sequence (P49841 whole entry, looked up) above

[15] = Hepatotoxicity in human HepG2 cells assessed as reduction in cell viability at 5 to 50 uM incubated for 24 hrs by MTT assay; assay type: toxicity, cell-based; conditions: hepg2, 24 h
In short: (§3)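 HepG2 cells grown in DMEM with 10% FBS at 37 °C, 5% CO2, seeded at 0.5 × 10^5 cells/well and left 24 h. Exposed in serum-free DMEM for 24 h (concentrations listed as 0, 10, 25, 50 µM; elsewhere 0, 5, 25, 50 µM). MTT 0.1 mg/mL for 10 min at 37 °C in the dark. Formazan dissolved in Tris/Triton X-100, A570. Mean ± SE of ≥3 experiments in triplicate; reported as % of control.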

[16] = test system: Cerebellar granule neurone; experiment: Neurotoxicity in rat primary cerebellar granule neurons assessed as reduction in cell viability at 5 uM incubated for 24 hrs by MTT assay; assay type: toxicity; in short: as §1
[17] = Hepatotoxicity in human HepG2 cells assessed as reduction in cell viability incubated for 24 hrs by MTT assay; assay type: toxicity, cell-based; conditions: hepg2, 24 h; in short: as §3

## O=C1NC(=O)/C(=C/c2cccnc2)S1
[1]
  inhibition: > 50%
[2]
  IC50: 8.75 µM

## O=C1NC(=O)/C(=C/c2ccccc2)S1
[1]
  inhibition: < 50%
[2]
  IC50: > 10 µM

## O=C1NC(=O)/C(=C/c2c[nH]c3ccccc23)S1
[3]
  inhibition: inactive
[4]
  Activity: Toxic
[5]
  Activity: Non-Toxic
[1]
  inhibition: > 50%
[6]
  inhibition: Active
[7]
  inhibition: Active
[8]
  IC50: 21 µM
[9]
  inhibition: Active
[10]
  inhibition: 95%
[11]
  inhibition: inactive
[2]
  IC50: 4.93 µM
[12]
  inhibition: inactive
[13]
  Papp at 2.5 h: > 3.07 ×10⁻⁶ cm/s
[14]
  inhibition: Active
[15]
  Activity: Non-Toxic

## O=C1NC(=O)/C(=C/c2cccs2)S1
[1]
  inhibition: > 50%
[2]
  IC50: 7.99 µM

## O=C1NC(=O)/C(=C/c2ccc(F)cc2)S1
[1]
  inhibition: < 50%
[2]
  IC50: > 10 µM

## O=C1NC(=O)/C(=C/c2ccc(O)cc2)S1
[1]
  inhibition: > 50%
[2]
  IC50: 8.99 µM

## O=C1NC(=O)/C(=C/c2ccco2)S1
[1]
  inhibition: < 50%
[2]
  IC50: > 10 µM

## O=C1NC(=O)/C(=C/c2ccc3ccccc3c2)S1
[1]
  inhibition: < 50%
[2]
  IC50: > 10 µM

## O=C1NC(=O)/C(=C/c2cc3ccccc3s2)S1
[1]
  inhibition: > 50%
[2]
  IC50: 7.47 µM
[13]
  Papp at 2.5 h: > 3.07 ×10⁻⁶ cm/s
[16]
  Activity: Toxic
[15]
  Activity: Non-Toxic

## O=C1NC(=O)/C(=C/c2ccccc2OCc2ccccc2)S1
[1]
  inhibition: < 50%
[2]
  IC50: > 10 µM

## COc1cc(/C=C2\SC(=O)NC2=O)ccc1O
[1]
  inhibition: > 50%

## O=C1NC(=O)/C(=C/c2cccc(F)c2)S1
[2]
  IC50: > 10 µM

## CN(C)c1ccccc1/C=C1\SC(=O)NC1=O
[1]
  inhibition: > 50%
[17]
  Activity: Dose-dependent effect
[2]
  IC50: 9.22 µM
[13]
  Papp at 2.5 h: > 3.07 ×10⁻⁶ cm/s
[16]
  Activity: Toxic

## O=C1NC(=O)/C(=C/c2ccccn2)S1
[1]
  inhibition: < 50%
[2]
  IC50: > 10 µM

## O=C1NC(=O)/C(=C/c2ccccc2F)S1
[1]
  inhibition: < 50%
[2]
  IC50: > 10 µM

## O=C1NC(=O)/C(=C/c2cc3ccccc3nc2Cl)S1
[1]
  inhibition: > 50%
[2]
  IC50: 6.13 µM

## O=C1NC(=O)/C(=C/c2ccccc2O)S1
[1]
  inhibition: < 50%
[2]
  IC50: > 10 µM

## O=C1NC(=O)/C(=C/c2ccc(-c3ccccc3)cc2)S1
[1]
  inhibition: < 50%
[2]
  IC50: > 10 µM

## COc1ccc(/C=C2\SC(=O)NC2=O)c(O)c1
[1]
  inhibition: > 50%
[2]
  IC50: 7.08 µM

## O=C1NC(=O)/C(=C/c2ccc3c(c2)OCCO3)S1
[1]
  inhibition: > 50%
[2]
  IC50: 7.01 µM

## Cn1c(/C=C2\SC(=O)NC2=O)nc2ccccc21
[1]
  inhibition: < 50%
[2]
  IC50: > 10 µM

## COc1cc(/C=C2\SC(=O)NC2=O)cc2c1OCO2
[1]
  inhibition: < 50%
[2]
  IC50: > 10 µM

## CN(C)c1cccc(/C=C2\SC(=O)NC2=O)c1
[1]
  inhibition: > 50%
[17]
  Activity: Dose-dependent effect
[2]
  IC50: 8.54 µM
[13]
  Papp at 2.5 h: > 3.07 ×10⁻⁶ cm/s
[16]
  Activity: Toxic

## CN(C)c1ccc(/C=C2\SC(=O)NC2=O)cc1
[1]
  inhibition: < 50%
[2]
  IC50: > 10 µM

## COc1ccc2nc(Cl)c(/C=C3\SC(=O)NC3=O)cc2c1
[1]
  inhibition: > 50%
[2]
  IC50: 3.55 µM

## O=C1NC(=O)/C(=C/c2ccc(O)c([N+](=O)[O-])c2)S1
[1]
  inhibition: > 50%
[2]
  IC50: 9.22 µM

## O=C1NC(=O)/C(=C/C=C/c2ccccc2)S1
[1]
  inhibition: < 50%
[2]
  IC50: > 10 µM

## CN(C)c1ccc(/C=C/C=C2\SC(=O)NC2=O)cc1
[1]
  inhibition: < 50%
[2]
  IC50: > 10 µM

## COc1ccc2[nH]cc(/C=C3\SC(=O)NC3=O)c2c1
[1]
  inhibition: < 50%
[2]
  IC50: > 10 µM

## O=C1NC(=O)/C(=C/c2cc3ccccc3o2)S1
[1]
  inhibition: < 50%
[2]
  IC50: > 10 µM

## O=C1NC(=O)/C(=C/c2cccc(O)c2)S1
[1]
  inhibition: < 50%
[2]
  IC50: > 10 µM

## O=C1NC(=O)/C(=C/c2c(-c3ccccc3)[nH]c3ccccc23)S1
[1]
  inhibition: > 50%
[2]
  IC50: 6.03 µM

## O=C1NC(=O)/C(=C/c2c3ccccc3cc3ccccc23)S1
[1]
  inhibition: < 50%
[2]
  IC50: > 10 µM

## O=C1NC(=O)/C(=C/c2ccncc2)S1
[1]
  inhibition: > 50%
[2]
  IC50: 1.42 µM

## CCc1ccc(CCOc2ccc(CC3SC(=O)NC3=O)cc2)nc1 (stereo not given) [PIOGLITAZONE]
[17]
  Activity: Dose-dependent effect
[16]
  Activity: Toxic
